# Experimental data from ChEMBL document CHEMBL1157589, “Antifungal 3,5-disubstituted furanones: From 5-acyloxymethyl to 5-alkylidene derivatives” (Bioorg Med Chem, 2010).
# Columns and labels:
# Candida albicans [1] = test: Antifungal activity against Candida albicans ATCC 44859 after 24 hrs by microdilution method; assay type: functional; details: ATCC 44859, 24 h
# Procedure, shortened: (§1)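 Yeasts held on Sabouraud dextrose agar. MIC by NCCLS M27-A broth microdilution in RPMI 1640 with L-glutamine, buffered with 0.165 M MOPS to pH 7.0. Compounds in DMSO (≤2% final), twofold dilutions 500–0.48. Final inoculum 5 × 10³ ± 0.2 cfu mL⁻¹. Incubated at 35 °C; absorbance at 540 nm read at 24 and 48 h. MIC is 80% growth inhibition versus control; run twice in duplicate.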
# Trichosporon beigelii [2] = test: Antifungal activity against Trichosporon beigelii 1188 after 24 hrs by microdilution method; assay type: functional; details: Trichosporon beigelii, 1188, 24 h; procedure, shortened: as §1
# Candida parapsilosis [3] = test: Antifungal activity against Candida parapsilosis ATCC 22019 after 24 hrs by microdilution method; assay type: functional; details: Lodderomyces parapsilosis, ATCC 22019, 24 h; procedure, shortened: as §1
# Trichosporon beigelii [4] = test: Antifungal activity against Trichosporon beigelii 1188 after 48 hrs by microdilution method; assay type: functional; details: Trichosporon beigelii, 1188, 48 h; procedure, shortened: as §1
# CCRF-CEM = test: Cytostatic activity against human CCRF-CEM cells after 72 hrs by XTT assay; assay type: functional, cell-based
# Procedure, shortened: (§2)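 Leukemia cells (L1210 ATCC CCL 219, CCRF-CEM ATCC CCL 119, HL-60 ATCC CCL 240) grown in 24-well plates in RPMI 1640 with fetal calf serum. Growth assessed 72 h after drug addition. Viability measured by XTT spectrophotometric assay; potency given as IC50.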
# Pichia kudriavzevii [5] = test: Antifungal activity against Candida krusei ATCC 6258 after 48 hrs by microdilution method; assay type: functional; details: ATCC 6258, 48 h; procedure, shortened: as §1
# L1210 = test: Cytostatic activity against mouse L1210 cells after 72 hrs by XTT assay; assay type: functional, cell-based; details: l1210; procedure, shortened: as §2
# Aspergillus fumigatus [6] = test: Antifungal activity against Aspergillus fumigatus 231 after 48 hrs by microdilution method; assay type: functional; details: Aspergillus fumigatus, 231, 48 h
# Procedure, shortened: (§3)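 Filamentous strains held on Sabouraud dextrose agar. NCCLS M27-A broth microdilution in RPMI 1640 with L-glutamine and 0.165 M MOPS, pH 7.0. DMSO diluent ≤2% final; twofold dilutions 500–0.48. Inoculum 5 × 10³ ± 0.2 cfu mL⁻¹ final.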
# Aspergillus fumigatus [7] = test: Antifungal activity against Aspergillus fumigatus 231 after 24 hrs by microdilution method; assay type: functional; details: Aspergillus fumigatus, 231, 24 h; procedure, shortened: as §3
# HeLa S3 = test: Cytostatic activity against human HeLaS3 cells after 48 hrs by XTT assay
# Pichia kudriavzevii [8] = test: Antifungal activity against Candida krusei ATCC 6258 after 24 hrs by microdilution method; assay type: functional; details: ATCC 6258, 24 h; procedure, shortened: as §1
# Lichtheimia corymbifera [9] = test: Antifungal activity against Absidia corymbifera 272 after 24 hrs by microdilution method; assay type: functional; details: Lichtheimia corymbifera, 272, 24 h; procedure, shortened: as §3
# [10] = system: Trichophyton mentagrophytes; test: Antifungal activity against Trichophyton mentagrophytes 445 after 72 hrs by microdilution method; assay type: functional; details: Trichophyton mentagrophytes, 445, 72 h
# Procedure, shortened: (§4)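 Dermatophyte held on Sabouraud dextrose agar. M27-A microdilution in MOPS-buffered (0.165 M, pH 7.0) RPMI 1640 with L-glutamine. DMSO ≤2% final; twofold dilutions 500–0.48. Inoculum 5 × 10³ ± 0.2 cfu mL⁻¹ final. Incubated at 35 °C; MIC read visually at 72 and 120 h as 80% inhibition of control growth; determined twice in duplicate.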
# Candida tropicalis [11] = test: Antifungal activity against Candida tropicalis 156 after 48 hrs by microdilution method; assay type: functional; details: Candida tropicalis, 156, 48 h; procedure, shortened: as §1
# [12] = system: Trichophyton mentagrophytes; test: Antifungal activity against Trichophyton mentagrophytes 445 after 120 hrs by microdilution method; assay type: functional; details: Trichophyton mentagrophytes, 445, 120 h; procedure, shortened: as §4
# Candida tropicalis [13] = test: Antifungal activity against Candida tropicalis 156 after 24 hrs by microdilution method; assay type: functional; details: Candida tropicalis, 156, 24 h; procedure, shortened: as §1
# Candida parapsilosis [14] = test: Antifungal activity against Candida parapsilosis ATCC 22019 after 48 hrs by microdilution method; assay type: functional; details: Lodderomyces parapsilosis, ATCC 22019, 48 h; procedure, shortened: as §1
# Clavispora lusitaniae [15] = test: Antifungal activity against Candida lusitaniae 2446/I after 48 hrs by microdilution method; assay type: functional; procedure, shortened: as §1
# HL-60 = test: Cytostatic activity against human HL60 cells after 72 hrs by XTT assay; assay type: functional, cell-based; details: hl-60; procedure, shortened: as §2
# Clavispora lusitaniae [16] = test: Antifungal activity against Candida lusitaniae 2446/I after 24 hrs by microdilution method; assay type: functional; procedure, shortened: as §1
# Pichia kudriavzevii [17] = test: Antifungal activity against Candida krusei E28 after 24 hrs by microdilution method; assay type: functional; details: E28, 24 h; procedure, shortened: as §1
# Lichtheimia corymbifera [18] = test: Antifungal activity against Absidia corymbifera 272 after 48 hrs by microdilution method; assay type: functional; details: Lichtheimia corymbifera, 272, 48 h; procedure, shortened: as §3
# Nakaseomyces glabratus [19] = test: Antifungal activity against Candida glabrata 20/I after 48 hrs by microdilution method; assay type: functional; procedure, shortened: as §1
# Candida albicans [20] = test: Antifungal activity against Candida albicans ATCC 90028 after 24 hrs by microdilution method; assay type: functional; details: ATCC 90028, 24 h; procedure, shortened: as §1
# Candida albicans [21] = test: Antifungal activity against Candida albicans ATCC 90028 after 48 hrs by microdilution method; assay type: functional; details: ATCC 90028, 48 h; procedure, shortened: as §1
# Candida albicans [22] = test: Antifungal activity against Candida albicans ATCC 44859 after 48 hrs by microdilution method; assay type: functional; details: ATCC 44859, 48 h; procedure, shortened: as §1
# Nakaseomyces glabratus [23] = test: Antifungal activity against Candida glabrata 20/I after 24 hrs by microdilution method; assay type: functional; procedure, shortened: as §1
# Pichia kudriavzevii [24] = test: Antifungal activity against Candida krusei E28 after 48 hrs by microdilution method; assay type: functional; details: E28, 48 h; procedure, shortened: as §1
Structure (SMILES),MIC80 (Candida albicans [1]) [µM],MIC80 (Trichosporon beigelii [2]) [µM],MIC80 (Candida parapsilosis [3]) [µM],MIC80 (Trichosporon beigelii [4]) [µM],MIC80 (Pichia kudriavzevii [5]) [µM],IC50 (L1210),MIC80 (Aspergillus fumigatus [6]) [µM],MIC80 (Aspergillus fumigatus [7]) [µM],MIC80 (Pichia kudriavzevii [8]) [µM],MIC80 (Lichtheimia corymbifera [9]) [µM],MIC80 [10] [µM],MIC80 (Candida tropicalis [11]) [µM],MIC80 [12] [µM],MIC80 (Candida tropicalis [13]) [µM],MIC80 (Candida parapsilosis [14]) [µM],MIC80 (Clavispora lusitaniae [15]) [µM],IC50 (HL-60),MIC80 (Clavispora lusitaniae [16]) [µM],MIC80 (Pichia kudriavzevii [17]) [µM],MIC80 (Lichtheimia corymbifera [18]) [µM],further results
COC(=O)/C=C1\C=C(c2ccc(Br)cc2)C(=O)O1,> 125,> 125,> 125,> 125,> 125,Not Active,> 125,> 125,> 125,> 125,> 125,> 125,> 125,> 125,> 125,> 125,Not Active,> 125,> 125,> 125,IC50 (CCRF-CEM; ccrf-cem): Not Active; IC50 (HeLa S3; hela s3): Not Active; MIC80 (Nakaseomyces glabratus [19]): > 125 µM; MIC80 (Candida albicans [20]): > 125 µM; MIC80 (Candida albicans [21]): > 125 µM; MIC80 (Candida albicans [22]): > 125 µM; MIC80 (Nakaseomyces glabratus [23]): > 125 µM; MIC80 (Pichia kudriavzevii [24]): > 125 µM
O=C1O/C(=C\c2ccccc2)C=C1c1ccc(Br)cc1,> 125,> 125,> 125,> 125,> 125,Not Active,> 125,> 125,> 125,> 125,> 125,> 125,> 125,> 125,> 125,> 125,Not Active,> 125,> 125,> 125,IC50 (CCRF-CEM; ccrf-cem): Not Active; IC50 (HeLa S3; hela s3): Not Active; MIC80 (Nakaseomyces glabratus [19]): > 125 µM; MIC80 (Candida albicans [20]): > 125 µM; MIC80 (Candida albicans [21]): > 125 µM; MIC80 (Candida albicans [22]): > 125 µM; MIC80 (Nakaseomyces glabratus [23]): > 125 µM; MIC80 (Pichia kudriavzevii [24]): > 125 µM
CC(=O)OC/C=C1/C=C(c2ccc(Br)cc2)C(=O)O1,7.81,31.2,31.2,31.2,62.5,Not Active,31.2,15.6,7.81,31.2,7.81,125,15.6,31.2,62.5,125,Not Active,62.5,62.5,31.2,"IC50 (CCRF-CEM; Homo sapiens, CCRF-CEM, 72 h, read-out: IC50): 4.32 µM; IC50 (HeLa S3; Homo sapiens, HeLa S3, 48 h, read-out: IC50): 4.18 µM; MIC80 (Nakaseomyces glabratus [19]): 62.5 µM; MIC80 (Candida albicans [20]): 31.2 µM; MIC80 (Candida albicans [21]): 62.5 µM; MIC80 (Candida albicans [22]): 31.2 µM; MIC80 (Nakaseomyces glabratus [23]): 31.2 µM; MIC80 (Pichia kudriavzevii [24]): 62.5 µM"
